Consider 16 compounds from paper PMC9996623 (ACS Omega, 2023).

One experiment concerns the target HIV-1 integrase (Human immunodeficiency virus type 1 group M subtype B, UniProt P04585). In words: HIV-1 integrase strand transfer. It is filed as biochemical. To be noted: for inhibition at 10 µM: read-out: %ST inhibition (percentage inhibition of strand transfer activity of integrase enzyme), 10 μM dose, WT (wild-type) integrase; for fold increase in %ST inhibition compared to 10a: versus 10a.

A further experiment has as its system TZM-bl cells. Put plainly: MTT cytotoxicity assay on TZM-bl cells. It is filed as cell-based. Particulars: IC50 values at 48 h, 3.125 to 200 μM. Put shortly:
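Medium with compound removed; MTT reagent (5 mg/mL) added for 4 h; formazan dissolved in DMSO with shaking; absorbance read at 570 nm against a 630 nm reference. Percent viability plotted versus concentration.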

In general, inhibition refers to the percentage by which the read-out fell short of the control. As for `Cn1cc(-c2ccccc2)c2ccc(Cl)nc21` [10a, 6-Chloro-1-methyl-3-phenyl-1H-pyrrolo[2,3-b]pyridine], the inhibition at 10 µM at HIV-1 integrase was determined as 14%.
In the case of `Cn1cc(-c2cc(C(F)(F)F)cc(C(F)(F)F)c2)c2ccc(Cl)nc21` [10f, 3-(3,5-Bis(trifluoromethyl)phenyl)-6-chloro-1-methyl-1H-pyrrolo[2,3-b]pyridine], the inhibition at 10 µM at HIV-1 integrase is 48.3%.
Take `Cc1ccc(-c2cn(C)c3nc(Cl)ccc23)cc1` [10b, 6-Chloro-1-methyl-3-(p-tolyl)-1H-pyrrolo[2,3-b]pyridine]: at HIV-1 integrase (10 μM dose), the “fold increase in %ST inhibition compared to 10a” value is around 3 fold. On HIV-1 integrase, the inhibition at 10 µM came out at 41%.
For `COc1ccc(Cn2cc(-c3ccc4c(c3)OCO4)c3ccc(-c4ccc5ccccc5c4)nc32)cc1` [12b, 3-(Benzo[d][1,3]dioxol-5-yl)-1-(4-methoxybenzyl)-6-(naphthalen-2-yl)-1H-pyrrolo[2,3-b]pyridine], the inhibition at 10 µM on HIV-1 integrase worked out at 24.1%.
`COc1ccc(-c2ccc3c(-c4ccc(F)cc4F)cn(C)c3n2)cc1` [11d, 3-(2,4-Difluorophenyl)-6-(4-methoxyphenyl)-1-methyl-1H-pyrrolo[2,3-b]pyridine]: the inhibition at 10 µM on HIV-1 integrase was found to be 72%.
In the case of `Cc1ccc(-c2ccc3c(-c4ccccc4)cn(C)c3n2)cc1` [11b, 1-Methyl-3-phenyl-6-(p-tolyl)-1H-pyrrolo[2,3-b]pyridine], at HIV-1 integrase, the inhibition at 10 µM stood at 51.7%.
In the case of `Cn1cc(-c2ccc3c(c2)OCO3)c2ccc(Cl)nc21` [10h, 3-(Benzo[d][1,3]dioxol-5-yl)-6-chloro-1-methyl-1H-pyrrolo[2,3-b]pyridine], the inhibition at 10 µM at HIV-1 integrase amounted to 54%.
For the compound `Cn1cc(-c2ccc3c(c2)OCO3)c2ccc(-c3ccncc3)nc21` [11f, 3-(Benzo[d][1,3]dioxol-5-yl)-1-methyl-6-(pyridin-4-yl)-1H-pyrrolo[2,3-b]pyridine], the “fold increase in %ST inhibition comparing 10h and 11f” value at HIV-1 integrase (10 μM dose, versus 10h) is given as around 1.3 fold. For the same compound, at HIV-1 integrase, the inhibition at 10 µM is 71%. Moreover, the “IC50 in TZM-bl” value in the experiment with TZM-bl cells is reported as “minimal cytotoxicity”.
`COc1ccc(-c2cn(C)c3nc(Cl)ccc23)cc1` [10d, 6-Chloro-3-(4-methoxyphenyl)-1-methyl-1H-pyrrolo[2,3-b]pyridine]: the inhibition at 10 µM at HIV-1 integrase is 56%.
Take `COc1ccc(-c2ccc3c(-c4ccccc4)cn(C)c3n2)cc1` [11a, 6-(4-Methoxyphenyl)-1-methyl-3-phenyl-1H-pyrrolo[2,3-b]pyridine]: at HIV-1 integrase (10 μM dose), the “fold increase in %ST inhibition compared to 10a” value is reported as around 2 fold. For the same compound, the inhibition at 10 µM at HIV-1 integrase is 39.3%.
As to `Cn1cc(-c2ccccc2)c2ccc(-c3ccsc3)nc21` [11e, 1-Methyl-3-phenyl-6-(thiophen-3-yl)-1H-pyrrolo[2,3-b]pyridine], on HIV-1 integrase, the inhibition at 10 µM came out at 41.6%.
Take `Cc1nnc(C(=O)NC(C)(C)c2nc(C(=O)NCc3ccc(F)cc3)c(O)c(=O)n2C)o1` [RAL, Raltegravir, reference compound]: the inhibition at 10 µM on HIV-1 integrase is 82%.
Take `COc1ccc(Cn2cc(-c3ccsc3)c3ccc(-c4ccncc4)nc32)cc1` [12a, 1-(4-Methoxybenzyl)-6-(pyridin-4-yl)-3-(thiophen-3-yl)-1H-pyrrolo[2,3-b]pyridine]: on HIV-1 integrase, the inhibition at 10 µM was determined as 15.9%.
Regarding `Cn1cc(-c2ccc(F)cc2)c2ccc(Cl)nc21` [10e, 6-Chloro-3-(4-fluorophenyl)-1-methyl-1H-pyrrolo[2,3-b]pyridine], at HIV-1 integrase, the inhibition at 10 µM was determined as 38.3%.
Regarding `Cn1cc(-c2ccccc2)c2ccc(-c3cc(C(F)(F)F)cc(C(F)(F)F)c3)nc21` [11c, 6-(3,5-Bis(trifluoromethyl)phenyl)-1-methyl-3-phenyl-1H-pyrrolo[2,3-b]pyridine], on HIV-1 integrase, the inhibition at 10 µM is 36.4%.
For `Cc1cccc(-c2cn(C)c3nc(Cl)ccc23)c1` [10c, 6-Chloro-1-methyl-3-(m-tolyl)-1H-pyrrolo[2,3-b]pyridine], at HIV-1 integrase, the inhibition at 10 µM is 19.4%.
